# Reference: ChEMBL document CHEMBL3272319, “Alkyl streptozotocin analogues with improved biological activities” (J Med Chem, 1976)
# Experiments:
# [1] = Antitumor activity against mouse S180A cells allografted in ip dosed ICR mouse administered qd for 5 days; assay type: functional; conditions: 120 h
# Summary of the method: (§1)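 Ascites Sarcoma 180 (1 × 10^7 cells) implanted into ICR mice, six animals per group. Five daily ip injections in saline (days 1–5). Sacrificed day 7. T/C % computed from total packed cell volume (ascites volume × PCV) vs controls. Grades: 100-66 = -, 65-41 = +, 40-11 = ++, 10-0 = +++.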
# [2] = test system: Proteus vulgaris; assay: Antibacterial activity against Proteus vulgaris AHU 1469 assessed as growth inhibition after 18 hrs by broth dilution method; assay type: functional; conditions: AHU 1469, 18 h
# Summary of the method: (§2)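 Twofold serial dilutions in heart infusion broth. Inoculum was a 24-h heart infusion broth culture diluted 100-fold in physiological saline. Tubes incubated 30 °C for 18 h; the table footnote gives 32 °C for 24 h. MIC in µg/ml is the lowest level giving complete growth inhibition.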
# [3] = test system: Pseudomonas fluorescens; assay: Antibacterial activity against Pseudomonas fluorescens NIHJ B-254 assessed as growth inhibition after 18 hrs by broth dilution method; assay type: functional; conditions: NIHJ B-254, 18 h; summary of the method: as §2
# [4] = Therapeutic index, ratio of LD10 for JCL-ICR mouse to ED90 for mouse S180A cells allografted in ICR mouse; conditions: read-out: TI
# [5] = test system: Klebsiella pneumoniae; assay: Antibacterial activity against Klebsiella pneumoniae ATCC 10031 assessed as growth inhibition after 18 hrs by broth dilution method; assay type: functional; conditions: ATCC 10031, 18 h; summary of the method: as §2
# [6] = test system: Mus musculus; assay: Toxicity in BDF1 mouse allografted with mouse L1210 cells assessed as mortality at 50 mg/kg, ip qd for 5 days; assay type: organism-based; set-up: dose 50 mg/kg, route intraperitoneal; conditions: in vivo, 120 h
# Summary of the method: (§3)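 L1210 (1 × 10^5 cells) implanted into BDF1 mice, six per group; compound in saline ip once daily days 1-5; effect read as % increase in life span, ILS = [(treated life span/control life span) − 1] × 100.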
# [7] = test system: Shigella sonnei; assay: Antibacterial activity against Shigella sonnei assessed as growth inhibition after 18 hrs by broth dilution method; assay type: functional; summary of the method: as §2
# [8] = test system: L1210; assay: Antitumor activity against mouse L1210 cells allografted in ip dosed BDF1 mouse assessed as 30% increase in host lifespan administered for qd for 5 days; assay type: functional
# [9] = test system: Escherichia coli; assay: Antibacterial activity against Escherichia coli NIHJ JC-2 assessed as growth inhibition after 18 hrs by broth dilution method; assay type: functional; conditions: NIHJ JC-2, 18 h; summary of the method: as §2
# [10] = test system: Mus musculus; assay: Toxicity in ICR mouse allografted with mouse S180A assessed as mortality at 25 mg/kg, ip qd for 5 days; assay type: organism-based; set-up: dose 25 mg/kg, route intraperitoneal; conditions: in vivo, 120 h
# Summary of the method: (§4)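 Ascites Sarcoma 180 (1 × 10^7 cells) implanted into ICR mice, six per group; compound in saline ip once daily days 1-5; sacrifice on day 7; total packed cell volume (ascites volume × PCV) compared with controls as T/C %; mortality recorded.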
# [11] = Acute toxicity in iv dosed dog; assay type: organism-based, Canis lupus familiaris; conditions: in vivo
# [12] = test system: Enterococcus faecalis; assay: Antibacterial activity against Streptococcus faecalis ATCC 10541 assessed as growth inhibition after 18 hrs by broth dilution method; assay type: functional; conditions: ATCC 10541, 18 h; summary of the method: as §2
# [13] = test system: Mus musculus; assay: Ratio of compound LD10 to streptozotocin LD10 for JCL-ICR mouse; assay type: ADME, organism-based; conditions: in vivo
# [14] = Acute toxicity in iv dosed mouse; assay type: organism-based; conditions: in vivo
# [15] = (§5) Acute toxicity in ip dosed JCL-ICR mouse assessed as animal death; assay type: organism-based; conditions: JCL-ICR, in vivo
# Summary of the method: (§6)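 Groups of ten female JCL-ICR mice given single ip dose in physiological saline; deaths followed over 7 days; LD50 (and LD10) derived by Litchfield–Wilcoxon method.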
# [16] = test system: Mus musculus; assay: as §5; assay type: organism-based; conditions: in vivo; summary of the method: as §6
# [17] = test system: Mus musculus; assay: Toxicity in ICR mouse allografted with mouse EAC assessed as mortality at 150 mg/kg, ip qd for 5 days; assay type: organism-based; set-up: dose 150 mg/kg, route intraperitoneal; conditions: in vivo, 120 h
# Summary of the method: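 Ehrlich ascites carcinoma (1 × 10^7 cells) implanted into ICR mice, six per group; compound ip daily for 5 days; mice sacrificed day 7; tumour burden as total packed cell volume (ascites volume × PCV), T/C % vs controls; mortality recorded.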
# [18] = test system: Staphylococcus aureus; assay: Antibacterial activity against Staphylococcus aureus FDA 209P JC-1 assessed as growth inhibition after 18 hrs by broth dilution method; assay type: functional; conditions: FDA 209P JC-1, 18 h; summary of the method: as §2
# [19] = test system: Rattus norvegicus; assay: Diabetogenic activity in Wistar rat assessed as increase in blood sugar level at 30 to 120 mg/kg, ip qd for 1 month measured 24 hrs last drug dosage by glucose oxidase method; assay type: ADME, organism-based; set-up: dose 30-120 mg/kg, route intraperitoneal; conditions: in vivo
# Summary of the method: (§7)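 Male Wistar rats, about 150 g, five per group. Drug in physiological saline given ip qd on days 1–30. Blood drawn 24 h after the last dose. Sugar measured by glucose oxidase.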
# [20] = test system: L1210; assay: Antitumor activity against mouse L1210 cells allografted in BDF1 mouse assessed as increase in host lifespan at 50 mg/kg, ip qd for 5 days relative to control; assay type: functional; conditions: 120 h, route intraperitoneal; summary of the method: as §3
# [21] = test system: Rattus norvegicus; assay: Diabetogenic activity in Wistar rat assessed as increase in blood sugar level at 68 mg/kg, iv administered as single dose by glucose oxidase method; assay type: ADME, organism-based; set-up: dose 68 mg/kg, route intravenous; conditions: in vivo
# Summary of the method: (§8)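 Male Wistar rats, about 200 g, five per group, fasted 16 h. Single iv dose into the femoral vein in physiological saline, equimolar across compounds. Caudal-vein blood sampled at set times over 24 h. Sugar measured by glucose oxidase.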
# [22] = test system: Mus musculus; assay: Toxicity in ip dosed BDF1 mouse allografted with mouse L1210 cells assessed as optimal dose required for mortality administered qd for 5 days; assay type: organism-based; conditions: in vivo, 120 h
# [23] = test system: Bacillus subtilis; assay: Antibacterial activity against Bacillus subtilis ATCC 6633 assessed as growth inhibition after 18 hrs by broth dilution method; assay type: functional; conditions: ATCC 6633, 18 h; summary of the method: as §2
# [24] = test system: Micrococcus luteus; assay: Antibacterial activity against Sarcina lutea ATCC 9341 assessed as growth inhibition after 18 hrs by broth dilution method; assay type: functional; conditions: ATCC 9341, 18 h; summary of the method: as §2
# [25] = Ratio of compound LD50 to streptozotocin LD50 for JCL-ICR mouse; assay type: ADME, organism-based; conditions: in vivo
# [26] = Antitumor activity against mouse S180A allografted in ICR mouse assessed as tumor growth at 25 mg/kg, ip qd for 5 days measured on day 7 relative to control; assay type: functional; conditions: route intraperitoneal; summary of the method: as §1
# [27] = test system: Salmonella typhi; assay: Antibacterial activity against Salmonella typhi IFM 3020 assessed as growth inhibition after 18 hrs by broth dilution method; assay type: functional, Salmonella enterica subsp. enterica serovar Typhi; conditions: Salmonella enterica, IFM 3020, 18 h
# Summary of the method: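 Twofold serial dilutions in heart infusion broth; inoculum from 24 h heart infusion broth culture diluted 100-fold in physiological saline; tubes incubated 30 °C for 18 h; MIC (µg/ml) = lowest level giving complete growth inhibition.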
# [28] = test system: Ehrlich; assay: Antitumor activity against mouse EAC allografted in ICR mouse assessed as tumor growth at 150 mg/kg, ip qd for 5 days measured on day 7 relative to control; assay type: functional; conditions: route intraperitoneal
# Summary of the method: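 Ehrlich ascites carcinoma (1 × 10^7 cells) implanted into ICR mice, six per group. Drug in saline ip, qd days 1–5. Mice killed day 7. Total packed cell volume = ascites volume × % packed cell volume; T/C % = TPCV treated/control × 100. Activity graded from T/C.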
# [29] = Antitumor activity against mouse S180A allografted in ICR mouse assessed as tumor growth at 50 mg/kg, ip qd for 5 days measured on day 7 relative to control; assay type: functional; conditions: route intraperitoneal; summary of the method: as §1
# [30] = test system: Mus musculus; assay: Toxicity in ICR mouse allografted with mouse S180A assessed as mortality at 50 mg/kg, ip qd for 5 days; assay type: organism-based; set-up: dose 50 mg/kg, route intraperitoneal; conditions: in vivo, 120 h; summary of the method: as §4
# [31] = test system: Mus musculus; assay: Toxicity in BDF1 mouse allografted with mouse L1210 cells assessed as mortality at 125 mg/kg, ip qd for 5 days; assay type: organism-based; set-up: dose 125 mg/kg, route intraperitoneal; conditions: in vivo, 120 h; summary of the method: as §3
# [32] = test system: L1210; assay: Antitumor activity against mouse L1210 cells allografted in BDF1 mouse assessed as increase in host lifespan at 125 mg/kg, ip qd for 5 days relative to control; assay type: functional; conditions: 120 h, route intraperitoneal; summary of the method: as §3
# [33] = test system: Rattus norvegicus; assay: Diabetogenic activity in iv dosed Wistar rat assessed as increase in blood sugar level administered as single dose by glucose oxidase method; assay type: ADME, organism-based; conditions: in vivo; summary of the method: as §8
# [34] = test system: Rattus norvegicus; assay: Diabetogenic activity in Wistar rat assessed as increase in blood sugar level at 65 mg/kg, iv administered as single dose by glucose oxidase method; assay type: ADME, organism-based; set-up: dose 65 mg/kg, route intravenous; conditions: in vivo; summary of the method: as §8
# [35] = test system: Rattus norvegicus; assay: Diabetogenic activity in Wistar rat assessed as increase in blood sugar level at 20 mg/kg, ip qd for 1 month measured 24 hrs last drug dosage by glucose oxidase method; assay type: ADME, organism-based; set-up: dose 20 mg/kg, route intraperitoneal; conditions: in vivo; summary of the method: as §7
# [36] = test system: L1210; assay: Antitumor activity against mouse L1210 cells allografted in BDF1 mouse assessed as increase in host lifespan at 200 mg/kg, ip qd for 5 days relative to control; assay type: functional; conditions: 120 h, route intraperitoneal; summary of the method: as §3
# [37] = test system: L1210; assay: Antitumor activity against mouse L1210 cells allografted in BDF1 mouse assessed as increase in host lifespan at 100 mg/kg, ip qd for 5 days relative to control; assay type: functional; conditions: 120 h, route intraperitoneal; summary of the method: as §3
# [38] = test system: Mus musculus; assay: Toxicity in BDF1 mouse allografted with mouse L1210 cells assessed as mortality at 200 mg/kg, ip qd for 5 days; assay type: organism-based; set-up: dose 200 mg/kg, route intraperitoneal; conditions: in vivo, 120 h; summary of the method: as §3
# [39] = test system: Mus musculus; assay: Toxicity in BDF1 mouse allografted with mouse L1210 cells assessed as mortality at 100 mg/kg, ip qd for 5 days; assay type: organism-based; set-up: dose 100 mg/kg, route intraperitoneal; conditions: in vivo, 120 h; summary of the method: as §3
Structure (SMILES),ED90 [1],MIC [2],MIC [3],selectivity ratio [4],MIC [5],Activity [6],MIC [7],Activity [8],MIC [9],Activity [10],LD50 [11],MIC [12],Ratio [13],LD50 [14],LD50 [15],LD10 [16],MIC [18],MIC [23],MIC [24],MIC [27],also measured
CO[C@@H]1O[C@H](CO)[C@@H](O)[C@H](O)[C@H]1NC(=O)N(C)N=O,50 mg/kg/day,> 1000 µg/mL,> 1000 µg/mL,16,> 1000 µg/mL,Non-toxic,> 1000 µg/mL,33 mg/kg/day,> 1000 µg/mL,Non-toxic,400 mg/kg,> 1000 µg/mL,2,1620 mg/kg,1700 mg/kg,800 mg/kg,> 1000 µg/mL,> 1000 µg/mL,> 1000 µg/mL,> 1000 µg/mL,Activity [17]: Non-toxic; Activity [19]: Non-toxic; ILS at 50 mg/kg [20]: 40%; Activity [21]: Non-toxic; Activity [22]: 400 mg/kg/day; selectivity ratio [25]: 2; T/C [26]: 22%; T/C [28]: 1%
CCO[C@H]1O[C@H](CO)[C@@H](O)[C@H](O)[C@H]1NC(=O)N(C)N=O,–,> 1000 µg/mL,> 1000 µg/mL,–,> 1000 µg/mL,–,> 1000 µg/mL,–,> 1000 µg/mL,–,–,> 1000 µg/mL,2,–,2050 mg/kg,2000 mg/kg,> 1000 µg/mL,> 1000 µg/mL,> 1000 µg/mL,> 1000 µg/mL,T/C [29]: 38%; Activity [30]: Non-toxic; Activity [31]: Non-toxic; ILS at 125 mg/kg [32]: 64%; Activity [33]: Non-toxic; selectivity ratio [25]: 2
CN(N=O)C(=O)N[C@@H](C=O)[C@@H](O)[C@H](O)[C@H](O)CO [STREPTOZOCIN],90 mg/kg/day,0.4 µg/mL,6.3 µg/mL,2.6,> 200 µg/mL,Non-toxic,> 200 µg/mL,23 mg/kg/day,12.5 µg/mL,Non-toxic,50 mg/kg,–,–,275 mg/kg,360 mg/kg,235 mg/kg,1.6 µg/mL,12.5 µg/mL,> 200 µg/mL,> 200 µg/mL,Activity [34]: Toxic; T/C [29]: 26%; Activity [35]: Toxic; Activity [30]: Non-toxic; ILS at 200 mg/kg [36]: 0%; ILS at 100 mg/kg [37]: 76%; Activity [38]: Non-toxic; ILS at 50 mg/kg [20]: 44%; Activity [22]: 100 mg/kg/day; Activity [39]: Non-toxic; T/C [26]: 40%
